# In the library only some 1.8% were active in any assay of this set; here they are far more common.
# CXCR6 inh: CXCR6 (human) receptor inhibition | O00574 | CHO-K1 PathHunter CXCR6 beta-arrestin, luminescence | inhibition, % at 20 µM | hit rate 0.36% among 360,000; in the data active = inhibition above about 34%, passing the limit was not always enough;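 also: antagonist mode with CXCL16 agonist at 10 nM final; 0% = 10 nM CXCL16 with DMSO and 100% = unstimulated wells without agonist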
# Beta2AR agonist: human beta-2 adrenergic receptor agonism by FAP | P07550 | response, % (concentration not given with the values) | AID 504454 | Am2.2-beta2AR cells, FAP receptor internalization, flow cytometry | hit rate 0.43% among 340,000;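 active = response above a set limit, near 3 SD of response in nonfluorescent compounds, cut at about 42% in these data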
# Target sequence (P07550 whole entry, looked up): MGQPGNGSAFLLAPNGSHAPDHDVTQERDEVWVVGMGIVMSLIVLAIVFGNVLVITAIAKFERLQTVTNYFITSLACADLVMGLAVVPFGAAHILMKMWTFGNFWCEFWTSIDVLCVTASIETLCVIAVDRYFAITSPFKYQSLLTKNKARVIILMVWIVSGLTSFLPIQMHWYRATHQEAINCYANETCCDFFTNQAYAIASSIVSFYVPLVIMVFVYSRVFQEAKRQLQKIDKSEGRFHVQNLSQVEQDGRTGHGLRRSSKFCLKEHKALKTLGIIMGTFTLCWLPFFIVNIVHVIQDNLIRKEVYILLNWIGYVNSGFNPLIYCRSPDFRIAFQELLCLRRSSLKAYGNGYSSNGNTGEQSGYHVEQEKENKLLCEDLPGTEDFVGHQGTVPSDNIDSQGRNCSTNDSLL
# APJ agonist: activates the human apelin receptor APJ; CHO-K1 APJ PathHunter beta-arrestin, luminescence; 0% DMSO wells, 100% apelin; activation, % at 20 µM; hit rate 0.11% among 330,000; AID 2520;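 active = activation more than six SD over the plate average, tested at 20 µM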;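 also: 0% = DMSO alone and 100% = apelin-13 at 10 nM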
#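 Test system – PathHunter CHO-K1 APJ (AGTRL-1) beta-arrestin reporter cells · Input – 1000 cells/well · Compound – single test compound dose, 20 µM final, 1% DMSO · Times – compound stimulation 90 min at 25 °C, detection 60 min · Technique – beta-gal luminescence · Read-out basis – APJ–arrestin association signal · Control set – negative DMSO alone, positive Apelin-13 at 10 nM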
# CCR6 antag: antagonists of human CCR6 receptor; CHO-K1 CCR6 PathHunter beta-arrestin, luminescence, CCL20-stimulated; P51684; inhibition, % at 20 µM; hit rate 0.49% among 340,000; AID 493098;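 active = compounds whose inhibition of the agonist-driven luminescence signal at 20 µM reaches about 50%, limit read from the data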;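 also: cells stimulated with CCL20 at 14 nM final; plate controls were DMSO with CCL20 for no effect and DMSO without agonist for full effect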
# APJ antagonist: antagonists of human APJ apelin receptor; inhibition, % at 20 µM; hit rate 0.32% among 330,000; AID 2521; CHO-K1 APJ beta-arrestin complementation, luminescence; P35414;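 active = inhibition above about 40% at 20 µM, limit read from the data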;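 also: cells challenged with 10 nM apelin-13 agonist together with compound; plate controls were apelin-13 plus DMSO wells for no effect and DMSO wells lacking apelin-13 for full effect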
# EBI2 antag: EBI2 (human) antagonism; hit rate 0.81% among 360,000; inhibition, % at 5 µM; EBI2 beta-arrestin recruitment, luminescence, 7a,25-OHC stimulated; P32249; in the data active = inhibition above about 38%;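 also: enzyme fragment complementation signal reports receptor beta-arrestin coupling in cells; 0% = agonist plus DMSO wells and 100% = wells without agonist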
# * = called active by the depositor; · = no result given; ! = a repeat was not active.
SMILES,CXCR6 inh,Beta2AR agonist,APJ agonist,CCR6 antag,APJ antagonist,EBI2 antag
Cc1ccc(C(=O)COC(=O)CCC(=O)Nc2cccc(Cl)c2)cc1[N+](=O)[O-],16,5,-11,53*,24,6
COc1ccc(OC)c(S(=O)(=O)ON2C(=O)c3ccccc3C2=O)c1,11,-1,1,57*,20,-6
Cc1cc(S(=O)(=O)NCCCN2CCOCC2)ccc1Br,-5,-6,-3,3,27,-10
O=C(NC(Sc1ccc(Cl)cc1)C(=O)O)c1ccccc1 (configuration not stated),-4,·,·,·,·,13
CC(C)(C)c1ccc(C2CC2C(=O)N/N=C\c2ccc[nH]2)cc1 (configuration not stated),-6,54*,3,-10,-17,11
O=CC(=O)c1ccccc1,34,1,-3,76*,12,-7
S=c1[nH]nc(C2CCCCC2)n1/N=C/c1ccncc1,3,2,-1,8,-4,-1
Cc1cccc(NC(=O)c2nc[nH]c2C(=O)N(C)Cc2ccccc2)c1,12,-4,-3,11,9,-3
CCc1nnc(NC(=O)c2cccc(C(=O)Nc3nnc(CC)s3)n2)s1,52*,-13,·,73*,·,27
COc1ccccc1NS(=O)(=O)c1cccc(C(=O)N2CCN(C(=O)c3ccco3)CC2)c1,-2,-4,-3,9,-4,-4
O=C(CS(=O)c1ccc(C(F)(F)F)cc1[N+](=O)[O-])Oc1ccccc1 (configuration not stated),4,98*,16,13,15,-11
COc1cc(/C=C2\C(=O)N(c3ccc(NC(C)=O)cc3)N=C2c2ccccc2)ccc1O,46*,10,-4,48,40,9
CCOC(=O)/C(=C/c1ccc(OC(=O)c2ccncc2)cc1)C(C)=O,3,4,-2,7,14,-11
CC(C)NC(=O)N(C)C[C@H]1Oc2ccc(NC(=O)c3ccncc3)cc2C(=O)N([C@H](C)CO)C[C@@H]1C,-10,5,0,11,3,-7
COc1ccc(OC)c(/C=C2\SC(N3CCCC(C)C3)=NC2=O)c1 (configuration not stated),2,0,-3,13,8,7
COc1ccc(N2CCN(C(=S)NC(=O)c3cccs3)CC2)c([N+](=O)[O-])c1,22,8,-3,45,16,4
CCNC(=S)Nc1ccc(OCC)cc1,-8,-2,-2,-2,9,-9
COCCNC(=O)c1cc2c(=O)[nH]c3ccccc3c2s1,-10,2,-2,9,5,6
COc1ccc(/C=C/c2nc3ccccc3n2Cc2ccccc2OC)cc1,7,-8,-4,12,21,55*
O=Cc1nccc2ccccc12,-3,61*,·,-6,·,-4
Cc1ccc2oc(=O)c3cnn(CC(=O)N(CCN(C)C)Cc4ccco4)c3c2c1,3,1,-5,-7,18,31
C=CCOC(=O)C1=C(C)NC(SCC(=O)NC(=O)OCC)=C(C#N)C1c1cccnc1 (configuration not stated),-2,57*!,-3,6,-9,-4
O=C(N[C@@H](Cc1ccccc1)C(=O)CCl)OCc1ccccc1,12,47*,-3,45,8,2
COC(=O)C=C1CCC2C3CCC4=CC(=O)CCC4(C)C3C(=O)CC12C (configuration not stated),-1,94*,·,14,·,1
Cc1cccc(NC(=O)c2sc3nc(-c4ccccc4)cn3c2C)n1,-13,2,4,-3,16,8
SMILES,CXCR6 inh,Beta2AR agonist,APJ agonist,CCR6 antag,APJ antagonist,EBI2 antag
O=C(O/C(=C/c1ccccc1)C(F)(F)F)c1ccccc1,-4,-6,·,14,·,-18
CC1(C)CC(=O)C=C(c2cccc(OC(=O)c3ccc(-c4ccccc4)cc3)c2)C1=O,-4,·,·,·,·,-8
CCCCCCCCn1c(N2CCN(c3cccc(Cl)c3)CC2)nc2c1c(=O)[nH]c(=O)n2C,5,-4,-4,18,19,26
O=C(NC(=S)Nc1cccnc1)c1cccc(Br)c1,20,-10,-3,58*,11,1
CCOC(=O)[C@]12CCCC=C1N(Cc1ccccc1)C(=O)[C@H](CC(=O)N1CCN(C(=O)c3ccco3)CC1)C2,·,·,·,·,·,5
COc1cc2cc(C(=O)N3CCC(Cc4ccccc4)CC3)[nH]c2cc1OC,9,10,-5,8,13,13
COc1cc(-c2coc3c(C(=O)NCc4ccccc4)cccc23)ccc1O,-7,·,·,·,·,5
Cc1nc2nc(C)n(CCN3CCOCC3)c(=O)c2c(-c2cccc([N+](=O)[O-])c2)c1C(=O)CCCCCCCCCCN1CCC(c2ccccc2)(c2ccccc2)CC1,10,33,·,26,·,7
CCOC(=O)C1=C(O)/C(=C/c2ccc(-c3ccccc3C(=O)O)o2)SC1=Nc1ccc(C)cc1,7,-54,·,24,·,40
CN=c1scc(-c2cccs2)n1/N=C/c1ccc(O)c(O)c1O,4,106*,2,10,-5,11
COc1ccc(CNC[C@@H](CCCCN(C)Cc2ccc(OC)cc2)N2C[C@H](c3ccccc3)N(CCc3ccc(Cl)c(Cl)c3)C(=O)C2=O)cc1,11,102*,9,14,-40,-23
Cc1ccc2oc(NC3=NC4(CCCC4)C4=C(CCCC4=O)N3)nc2c1,-10,·,·,·,·,40
CCOC(=O)N1CCC(NC(=S)Nc2ccc3nc(N4CCN(CC)CC4)cc(C)c3c2)CC1,-4,50*,0,11,-11,2
COc1ccccc1CNc1nc(Nc2ccccc2-n2cccn2)c2sccc2n1,1,·,·,·,·,15
Oc1ccc(/C=N/Nc2cc(N3CCCC3)nc(N3CCCC3)n2)cc1,-2,13,-4,5,1,55*
O=S(=O)(Nc1ccc(N=Nc2ccc(O)c3ccccc23)cc1)c1ccccc1,34,11,-10,61*,38,47*
CCN(CC)c1ccc(/C=C2\CCC(/C=C(\C#N)C(=O)Nc3ccccc3F)=C2N2CCOCC2)cc1,29,-7,·,91*,·,19
CC(=O)c1ccc(NC(=O)c2cccc(N3C(=O)c4ccccc4C3=O)c2)cc1,-3,81*,3,19,0,-2
CC1=NC(Nc2nc(C)c3ccccc3n2)=NC(C)(C)C1,37,0,·,58*,·,26
O=C(c1[nH]nc2c1CCc1ccccc1-2)N1CCN(Cc2ccc3c(c2)OCO3)CC1,3,1,0,15,-2,83*
CCOC(=O)c1ccc(N/N=C/c2cc(Br)cc([N+](=O)[O-])c2O)cc1,52*,9,-6,60*,19,21
C=CCn1nc([N+](=O)[O-])nc1Sc1cccc2cccnc12,47*,11,-3,64*,27,36
COC(=O)C1(Cc2cc(-c3ccccc3)no2)CCN(C(=O)OC(C)(C)C)CC1,1,1,-4,9,7,-11
CC(C)(C)c1ccc(C(O)CCCN2CCC(C(O)(c3ccccc3)c3ccccc3)CC2)cc1 (configuration not stated),-14,64*,3,6,21,-6

# Assay outcomes as filed in PubChem.
